Measurements from ChEMBL document CHEMBL1144619, “The synthesis and biological evaluation of novel series of nitrile-containing fluoroquinolones as antibacterial agents” (Bioorg Med Chem Lett, 2007).
In brackets after ≈: the same amount, converted by molar mass.

Experiments:
[1] = system: Moraxella catarrhalis; assay: Antibacterial activity against Moraxella catarrhalis BC-3531; assay type: functional
[2] = system: Staphylococcus aureus; assay: Antibacterial activity against Staphylococcus aureus SA2552; assay type: functional
[3] = system: Streptococcus pneumoniae; assay: Antibacterial activity against Streptococcus pneumoniae SV1; assay type: functional
[4] = target: hERG (KCNH2) (Homo sapiens, UniProt Q12809); assay: Displacement of [3H]dofetilide from human ERG at 300 uM; details: probe [3H]dofetilide
Sequence of hERG (KCNH2) (Q12809 whole entry): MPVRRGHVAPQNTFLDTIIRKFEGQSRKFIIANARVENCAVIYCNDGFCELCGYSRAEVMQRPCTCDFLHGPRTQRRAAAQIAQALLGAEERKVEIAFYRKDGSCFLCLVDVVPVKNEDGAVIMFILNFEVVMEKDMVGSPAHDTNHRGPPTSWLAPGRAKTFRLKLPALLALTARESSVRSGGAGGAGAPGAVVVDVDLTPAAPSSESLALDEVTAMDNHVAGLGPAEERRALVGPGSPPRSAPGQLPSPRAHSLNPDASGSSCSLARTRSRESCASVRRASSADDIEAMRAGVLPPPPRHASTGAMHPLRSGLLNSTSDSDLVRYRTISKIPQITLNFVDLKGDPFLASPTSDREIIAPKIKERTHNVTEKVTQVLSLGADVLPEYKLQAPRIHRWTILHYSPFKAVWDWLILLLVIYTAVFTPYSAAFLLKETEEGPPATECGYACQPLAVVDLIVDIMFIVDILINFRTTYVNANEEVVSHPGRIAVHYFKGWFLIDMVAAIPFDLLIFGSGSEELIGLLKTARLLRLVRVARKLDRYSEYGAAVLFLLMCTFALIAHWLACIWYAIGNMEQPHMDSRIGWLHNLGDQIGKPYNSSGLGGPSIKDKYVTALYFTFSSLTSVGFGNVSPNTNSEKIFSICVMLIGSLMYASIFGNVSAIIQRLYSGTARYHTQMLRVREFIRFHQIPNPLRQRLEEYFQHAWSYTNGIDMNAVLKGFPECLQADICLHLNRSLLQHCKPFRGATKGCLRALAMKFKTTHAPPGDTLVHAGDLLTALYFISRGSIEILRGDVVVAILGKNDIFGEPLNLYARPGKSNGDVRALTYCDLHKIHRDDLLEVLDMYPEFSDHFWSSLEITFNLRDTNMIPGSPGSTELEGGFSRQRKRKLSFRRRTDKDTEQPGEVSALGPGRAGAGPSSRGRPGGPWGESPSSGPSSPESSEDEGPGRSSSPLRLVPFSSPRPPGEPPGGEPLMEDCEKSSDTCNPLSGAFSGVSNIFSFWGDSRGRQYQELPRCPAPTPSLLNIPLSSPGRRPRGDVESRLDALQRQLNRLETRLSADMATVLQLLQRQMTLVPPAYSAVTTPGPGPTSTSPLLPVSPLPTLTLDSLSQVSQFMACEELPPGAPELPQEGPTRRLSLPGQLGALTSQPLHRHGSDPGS
Method in brief: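 Radioligand filter-binding assay measuring displacement of [3H]-dofetilide from the hERG channel, run as in a patent protocol.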

[5] = system: Haemophilus influenzae; assay: Antibacterial activity against Haemophilus influenzae HI3542; assay type: functional; details: HI-3542
[6] = system: Staphylococcus aureus; assay: Antibacterial activity against Staphylococcus aureus UC76; assay type: functional
[7] = system: Streptococcus pneumoniae; assay: Antibacterial activity against fluoroquinolone resistance Streptococcus pneumoniae SP3765; assay type: functional
[8] = target: Voltage-gated inwardly rectifying potassium channel KCNH2 (Homo sapiens, UniProt Q12809); assay: Displacement of [3H]dofetilide from human ERG by fliter binding assay
Sequence of Voltage-gated inwardly rectifying potassium channel KCNH2 (Q12809 whole entry): as above

[9] = Volume of distribution in rat at 1 mg/kg, iv; assay type: ADME, organism-based; design: dose 1 mg/kg, route intravenous; details: in vivo, read-out: Vdss
[10] = Half life in rat at 1 mg/kg, iv; assay type: ADME, organism-based; design: dose 1 mg/kg, route intravenous; details: in vivo
[11] = Cmax in rat at 5 mg/kg, po; assay type: ADME, organism-based; design: dose 5 mg/kg, route oral; details: in vivo
[12] = Clearance in rat at 1 mg/kg, iv; assay type: ADME, organism-based; design: dose 1 mg/kg, route intravenous; details: in vivo
[13] = system: Rattus norvegicus; assay: AUC in rat at 1 mg/kg, iv; assay type: ADME, organism-based, Plasma; design: dose 1 mg/kg, route intravenous; details: in vivo
[14] = Bioavailability in rat at 5 mg/kg, po; assay type: ADME, organism-based; details: in vivo

SMILES: COc1c(N2CC[C@@H]([C@@H](N)CC#N)C2)c(F)cc2c(=O)c(C(=O)O)cn(C3CC3)c12
- MIC [1]: 0.03 µg/mL (≈ 0.0724 µM)
- MIC [2]: 0.002 µg/mL (≈ 0.00483 µM)
- MIC [3]: 0.008 µg/mL (≈ 0.0193 µM)
- inhibition at 300 µM [4]: 29%
- MIC [5]: 0.008 µg/mL (≈ 0.0193 µM)
- MIC [6]: 0.001 µg/mL (≈ 0.00241 µM)
- MIC [7]: 0.125 µg/mL (≈ 0.302 µM)
- Ki [8]: > 150 µM

SMILES: COc1c(N2CC[C@@H](CN)C2)ccc2c(=O)c(C(=O)O)cn(C3CC3)c12
- MIC [1]: 0.5 µg/mL (≈ 1.4 µM)
- MIC [2]: 0.25 µg/mL (≈ 0.699 µM)
- MIC [3]: 0.125 µg/mL (≈ 0.35 µM)
- MIC [5]: 0.06 µg/mL (≈ 0.168 µM)
- MIC [6]: 0.03 µg/mL (≈ 0.0839 µM)
- MIC [7]: 4 µg/mL (≈ 11.2 µM)
- Ki [8]: 64 µM

SMILES: CC1COc2c(N3CC[C@@H]([C@@H](N)CC#N)C3)c(F)cc3c(=O)c(C(=O)O)cn1c23 (stereo partly specified)
- MIC [1]: 0.125 µg/mL (≈ 0.312 µM)
- MIC [2]: 0.06 µg/mL (≈ 0.15 µM)
- MIC [3]: 0.015 µg/mL (≈ 0.0375 µM)
- inhibition at 300 µM [4]: 22%
- MIC [5]: 0.008 µg/mL (≈ 0.02 µM)
- MIC [6]: 0.008 µg/mL (≈ 0.02 µM)
- MIC [7]: 0.125 µg/mL (≈ 0.312 µM)
- Ki [8]: > 150 µM

SMILES: CCC1(CN)CN(c2c(F)cc3c(=O)c(C(=O)O)cn(C4CC4)c3c2C)C1
- MIC [1]: 0.125 µg/mL (≈ 0.335 µM)
- MIC [2]: 0.03 µg/mL (≈ 0.0803 µM)
- MIC [3]: 0.06 µg/mL (≈ 0.161 µM)
- MIC [5]: 0.015 µg/mL (≈ 0.0402 µM)
- MIC [6]: 0.015 µg/mL (≈ 0.0402 µM)
- MIC [7]: 1 µg/mL (≈ 2.68 µM)
- Ki [8]: 45 µM

SMILES: CCC1(CNCCC#N)CN(c2c(F)cc3c(=O)c(C(=O)O)cn(C4CC4)c3c2C)C1
- Vd [9]: 1 L/kg
- half-life [10]: 1.4 h
- MIC [1]: 0.25 µg/mL (≈ 0.586 µM)
- MIC [2]: 0.03 µg/mL (≈ 0.0703 µM)
- Cmax [11]: 2600 ng/mL
- MIC [3]: 0.125 µg/mL (≈ 0.293 µM)
- inhibition at 300 µM [4]: 25%
- MIC [5]: 0.06 µg/mL (≈ 0.141 µM)
- clearance [12]: 13 mL/min/kg
- MIC [6]: 0.03 µg/mL (≈ 0.0703 µM)
- AUC [13]: 6.5 ug/hr.ml
- MIC [7]: 2 µg/mL (≈ 4.69 µM)
- bioavailability [14]: 92%
- Ki [8]: > 150 µM

SMILES: COc1c(N2CC[C@@H]([C@H](C)NCCC#N)C2)c(F)cc2c(=O)c(C(=O)O)cn(C3CC3)c12
- Vd [9]: 2.5 L/kg
- half-life [10]: 2.7 h
- MIC [1]: 0.06 µg/mL (≈ 0.136 µM)
- MIC [2]: 0.008 µg/mL (≈ 0.0181 µM)
- Cmax [11]: 1200 ng/mL
- MIC [3]: 0.015 µg/mL (≈ 0.0339 µM)
- inhibition at 300 µM [4]: 2%
- MIC [5]: 0.06 µg/mL (≈ 0.136 µM)
- clearance [12]: 24 mL/min/kg
- MIC [6]: 0.004 µg/mL (≈ 0.00904 µM)
- AUC [13]: 3.5 ug/hr.ml
- MIC [7]: 0.125 µg/mL (≈ 0.282 µM)
- bioavailability [14]: 70%
- Ki [8]: > 150 µM

SMILES: COc1c(N2CC[C@@H]([C@H](C)NCCC#N)C2)ccc2c(=O)c(C(=O)O)cn(C3CC3)c12
- MIC [1]: 1 µg/mL (≈ 2.36 µM)
- MIC [2]: 0.125 µg/mL (≈ 0.294 µM)
- MIC [3]: 0.25 µg/mL (≈ 0.589 µM)
- MIC [5]: 0.5 µg/mL (≈ 1.18 µM)
- MIC [6]: 0.03 µg/mL (≈ 0.0707 µM)
- MIC [7]: 2 µg/mL (≈ 4.71 µM)

SMILES: CC1COc2c(N3CC[C@@H]([C@H](C)N)C3)c(F)cc3c(=O)c(C(=O)O)cn1c23 (stereo partly specified)
- MIC [1]: 0.06 µg/mL (≈ 0.16 µM)
- MIC [2]: 0.125 µg/mL (≈ 0.333 µM)
- MIC [3]: 0.03 µg/mL (≈ 0.0799 µM)
- inhibition at 300 µM [4]: 35%
- MIC [5]: 0.008 µg/mL (≈ 0.0213 µM)
- MIC [6]: 0.015 µg/mL (≈ 0.04 µM)
- MIC [7]: 0.25 µg/mL (≈ 0.666 µM)
- Ki [8]: > 100 µM

SMILES: COc1c(N2CC[C@@H](CNCCC#N)C2)c(F)cc2c(=O)c(C(=O)O)cn(C3CC3)c12
- MIC [1]: 0.5 µg/mL (≈ 1.17 µM)
- MIC [2]: 0.06 µg/mL (≈ 0.14 µM)
- MIC [3]: 0.125 µg/mL (≈ 0.292 µM)
- MIC [5]: 0.125 µg/mL (≈ 0.292 µM)
- MIC [6]: 0.03 µg/mL (≈ 0.07 µM)
- MIC [7]: 2 µg/mL (≈ 4.67 µM)
- Ki [8]: 106 µM

SMILES: O=C(O)c1cn(C2CC2)c2cc(N3CCNCC3)c(F)cc2c1=O [CIPROFLOXACIN]
- MIC [1]: 0.03 µg/mL (≈ 0.0905 µM)
- MIC [2]: 1 µg/mL (≈ 3.02 µM)
- MIC [5]: 0.008 µg/mL (≈ 0.0241 µM)
- MIC [7]: 16 µg/mL (≈ 48.3 µM)

SMILES: C[C@H]1COc2c(N3CCN(C)CC3)c(F)cc3c(=O)c(C(=O)O)cn1c23.C[C@H]1COc2c(N3CCN(C)CC3)c(F)cc3c(=O)c(C(=O)O)cn1c23.O [LEVOFLOXACIN]
- MIC [1]: 0.06 µg/mL
- MIC [2]: 0.5 µg/mL
- inhibition at 300 µM [4]: 10%
- MIC [5]: 0.015 µg/mL
- MIC [6]: 0.125 µg/mL

SMILES: CN[C@@H](C)[C@@H]1CCN(c2c(F)cc3c(=O)c(C(=O)O)cn(C4CC4)c3c2OC)C1 [PREMAFLOXACIN]
- MIC [1]: 0.06 µg/mL (≈ 0.149 µM)
- MIC [2]: 0.06 µg/mL (≈ 0.149 µM)
- MIC [3]: 0.008 µg/mL (≈ 0.0198 µM)
- inhibition at 300 µM [4]: 40%
- MIC [5]: 0.015 µg/mL (≈ 0.0372 µM)
- MIC [6]: 0.015 µg/mL (≈ 0.0372 µM)
- MIC [7]: 0.125 µg/mL (≈ 0.31 µM)
- Ki [8]: > 150 µM
